Data: ChEMBL document CHEMBL1152777, “Potent non-benzoquinone ansamycin heat shock protein 90 inhibitors from genetic engineering of Streptomyces hygroscopicus” (J Med Chem, 2009)
The source made the active and inactive calls. No cut-off for these calls is given here.

Key:
SK-OV-3 = test: Cytotoxicity against human SKOV3 cells after 72 hrs; format: functional, cell-based; conditions: SK-OV-3, 72 h
Summary of the method: (§1)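 Viability was read by CellTiter-Glo luminescent assay. Values are means of three independent determinations.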

SK-BR-3 [1] = test: Cytotoxicity against human SKBR3 cells after 72 hrs; format: functional, cell-based; conditions: SK-BR-3, 72 h; summary of the method: as §1
MCF7 [2] = test: Cytotoxicity against human MCF7 cells after 72 hrs; format: functional, cell-based; conditions: MCF7, 72 h; summary of the method: as §1
[3] = Cytotoxicity against NQ01-deficient human MDA468 cells after 72 hrs; format: functional, cell-based; conditions: MDA-MB-468, 72 h; summary of the method: as §1
[4] = biological target: T1, Heat shock protein HSP 90-alpha (Homo sapiens, UniProt P07900); test: Binding affinity to human recombinant Hsp90alpha N-terminal domain by isothermal titration calorimetry
HCT-116 = test: Cytotoxicity against human HCT116 cells after 72 hrs; format: functional, cell-based; conditions: HCT-116, 72 h; summary of the method: as §1
NCI-H596 = test: Cytotoxicity against NQ01-deficient human NCI-H596 cells after 72 hrs; format: functional, cell-based; conditions: NCI-H596, 72 h; summary of the method: as §1
COLO 205 [5] = test: Antitumor activity against human COLO205 tumor bearing mouse assessed as reduction of tumor volume at 15 mg/kg, iv once daily for 5 days with 2 day interval for total 13 doses; format: functional, organism-based; parameters: dose 15 mg/kg
Summary of the method: (§2)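 COLO205 tumor-bearing mice received iv doses of vehicle or test agent (15, 30 or 90 mg/kg) daily for 5 days, then a 2-day holiday, for 13 doses in total. Groups had 10 mice each. Tumor growth was followed over the dosing period and compared with vehicle.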

Mus musculus [6] = test: Inhibition of HSP90 in human COLO205 tumor bearing nu/nu mouse assessed as induction of HSP70 expression at 30 mg/kg, […] after 4 hrs by ELISA; format: functional, organism-based; parameters: dose 30 mg/kg
Summary of the method: (§3)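 COLO205 xenograft mice were given a single dose. Tumors were harvested 4 or 24 h later and tumor lysates assayed by ELISA for Hsp70 or ErbB2 protein levels. Vehicle-dosed mice served as comparison.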

COLO 205 [7] = test: Antitumor activity against human COLO205 tumor bearing mouse assessed as reduction of tumor volume at 30 mg/kg, iv administered once daily for 5 days with 2 day interval for total 13 doses; format: functional, organism-based; parameters: dose 30 mg/kg; summary of the method: as §2
Mus musculus [8] = test: Inhibition of HSP90 in human COLO205 tumor bearing nu/nu mouse assessed as reduction of ErbB2 protein level at 30 mg/kg, […] after 4 hrs by ELISA; format: functional, organism-based; parameters: dose 30 mg/kg; summary of the method: as §3
Mus musculus [9] = test: Toxicity in human COLO205 tumor bearing nu/nu mouse assessed as body weight change at 30 mg/kg, iv administered once daily for 5 days with 2 day interval for total 13 doses; format: organism-based; parameters: dose 30 mg/kg, route intravenous; conditions: in vivo
[10] = biological target: T1, Heat shock protein HSP 90-alpha; test: Binding affinity to human recombinant Hsp90alpha N-terminal domain by scintillation proximity assay
Mus musculus [11] = test: Inhibition of HSP90 in human COLO205 tumor bearing nu/nu mouse assessed as reduction of ErbB2 protein level at 30 mg/kg, iv after 24 hrs by ELISA
Mus musculus [12] = test: Inhibition of HSP90 in human COLO205 tumor bearing nu/nu mouse assessed as induction of HSP70 expression at 30 mg/kg, […] after 24 hrs by ELISA; format: functional, organism-based; parameters: dose 30 mg/kg; summary of the method: as §3
Mus musculus [13] = test: Toxicity in human COLO205 tumor bearing nu/nu mouse assessed as body weight change at 15 mg/kg, iv administered once daily for 5 days with 2 day interval for total 13 doses; format: organism-based; parameters: dose 15 mg/kg, route intravenous; conditions: in vivo
COLO 205 [14] = test: Antitumor activity against human COLO205 tumor bearing mouse assessed as reduction of tumor volume dosed intravenously once daily for 5 days with 2 day interval for total 13 doses; format: functional, organism-based; summary of the method: as §2
COLO 205 [15] = test: Antitumor activity against human COLO205 tumor bearing mouse assessed as reduction of tumor volume at 90 mg/kg, iv administered once daily for 5 days with 2 day interval for total 13 doses; format: functional, organism-based; parameters: dose 90 mg/kg; summary of the method: as §2
SK-BR-3 [16] = test: Cytotoxicity against human SKBR3 cells after 72 hrs in presence of NQO1 inhibitor dicoumarol; format: functional, cell-based; conditions: SK-BR-3, 72 h; summary of the method: as §1
MCF7 [17] = test: Cytotoxicity against human MCF7 cells after 72 hrs in presence of NQO1 inhibitor dicoumarol; format: functional, cell-based; conditions: MCF7, 72 h; summary of the method: as §1

CO[C@H]1C[C@H](C)Cc2cccc(c2)NC(=O)/C(C)=C/CC[C@H](OC)[C@@H](OC(N)=O)/C(C)=C/[C@H](C)[C@H]1O
IC50 (SK-OV-3): 320 nM
IC50 (SK-BR-3 [1]): 96 nM
IC50 (MCF7 [2]): 139 nM
IC50 [3]: 190 nM
Kd [4]: 5.4 nM
IC50 (HCT-116): 240 nM
IC50 (NCI-H596): 390 nM

CO[C@H]1C[C@H](C)Cc2cc(ccc2O)NC(=O)/C(C)=C/CC[C@H](OC)[C@@H](OC(N)=O)/C(C)=C/[C@H](C)[C@H]1O
IC50 (SK-BR-3 [1]): 835 nM
IC50 (MCF7 [2]): 610 nM
IC50 [3]: 420 nM
Kd [4]: 0.8 nM
IC50 (HCT-116): 1050 nM
IC50 (NCI-H596): 1200 nM

CO[C@H]1C[C@H](C)Cc2cc(cc(Cl)c2O)NC(=O)/C(C)=C/CC[C@H](OC)[C@@H](OC(N)=O)/C(C)=C/[C@H](C)[C@H]1O
IC50 (SK-OV-3): 141 nM
Activity (COLO 205 [5]): Active
Activity (Mus musculus [6]): Active
IC50 [3]: 89 nM
Activity (COLO 205 [7]): Active
Activity (Mus musculus [8]): Active
Activity (Mus musculus [9]): Non-toxic
Kd [10]: 50 nM
Activity (Mus musculus [11]): Active
Activity (Mus musculus [12]): Active
IC50 (HCT-116): 120 nM
Activity (Mus musculus [13]): Non-toxic
Activity (COLO 205 [14]): Dose-dependent effect

CO[C@H]1/C=C\C=C(/C)C(=O)Nc2ccc(O)c(c2)C[C@@H](C)C[C@H](OC)[C@H](O)[C@@H](C)/C=C(\C)[C@@H]1OC(N)=O
IC50 (SK-BR-3 [1]): 83 nM
IC50 [3]: 160 nM
Kd [4]: 2.5 nM
IC50 (HCT-116): 179 nM
IC50 (NCI-H596): 325 nM

CO[C@H]1/C=C\C=C(/C)C(=O)Nc2cc(Cl)c(O)c(c2O)C[C@@H](C)C[C@H](OC)[C@H](O)[C@@H](C)/C=C(\C)[C@@H]1OC(N)=O
IC50 (SK-OV-3): 350 nM
IC50 (SK-BR-3 [1]): 394 nM
IC50 (MCF7 [2]): 330 nM
IC50 [3]: 443 nM
IC50 (HCT-116): 422 nM
IC50 (NCI-H596): 710 nM

C=CCNC1=C2C[C@@H](C)C[C@H](OC)[C@H](O)[C@@H](C)/C=C(\C)[C@H](OC(N)=O)[C@@H](OC)/C=C\C=C(/C)C(=O)NC(=CC1=O)C2=O [TANESPIMYCIN]
IC50 (SK-OV-3): 240 nM
Activity (COLO 205 [5]): Active
Activity (COLO 205 [15]): Active
IC50 (SK-BR-3 [1]): 44 nM
IC50 (MCF7 [2]): 58 nM
IC50 [3]: 1500 nM
IC50 (SK-BR-3 [16]): 410 nM
IC50 (HCT-116): 202 nM
IC50 (NCI-H596): 1600 nM
IC50 (MCF7 [17]): 662 nM

CO[C@H]1/C=C\C=C(/C)C(=O)NC2=CC(=O)C(NCCN(C)C)=C(C[C@@H](C)C[C@H](OC)[C@H](O)[C@@H](C)/C=C(\C)[C@@H]1OC(N)=O)C2=O [ALVESPIMYCIN]
IC50 (SK-OV-3): 122 nM
IC50 (SK-BR-3 [1]): 58 nM
IC50 (MCF7 [2]): 71 nM
IC50 [3]: 1600 nM
IC50 (SK-BR-3 [16]): 230 nM
IC50 (HCT-116): 57 nM
IC50 (NCI-H596): 1100 nM
IC50 (MCF7 [17]): 862 nM
